Values belong to the compound of their own block, whether it stands above or below them. The source made the active and inactive calls. No cut-off for these calls is given here.
Key:
Format in all cases: functional
[1] = Antioxidant activity against lipid peroxidation assessed as TBARS production using rape seed oil after 60 mins
Summary of the method: (§1)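 Rape seed oil emulsified with Tween-40 in Tris-HCl (0.2 M, pH 7.4). Test compound added at final 37.5, 75.0, 125.0 or 250.0 µM, then tubes held in a boiling water bath for 30 min. Absorbance read at 532 nm. Lipid peroxidation inhibition is given as percent versus a blank without compound. Triplicate.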

[2] = Antioxidant activity against pentose 2-deoxyribose oxidation at 250 uM after 60 mins by TBA method
Summary of the method: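 Deoxyribose assay in KH2PO4/KOH (10.0 mM, pH 7.4) with H2O2, EDTA, FeCl3 and ascorbic acid (each 100.0 µM) plus 2-deoxyribose (2.8 mM). Compound at final 37.5–250.0 µM, incubated at 37 °C for 1 h. TBA/TCA added, heated at 90 °C for 30 min, read at 532 nm. Result is percent antioxidant capacity versus blank. Triplicate.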

[3] = Antioxidant activity against bovine serum albumin oxidation after 60 mins
Summary of the method: (§2)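 BSA (10 mg/mL) oxidised with H2O2 (1.0 mM) and FeSO4 (0.5 mM) in the presence of sample; shaken 10 min, then TCA (10.0%) precipitation at 4 °C. Pellet derivatised with DNPH (10 mM) in 2 N HCl for 1 h at room temperature, reprecipitated with cold TCA, washed, and dissolved in 6 M guanidine-HCl (pH 6.5). Protein carbonyl formation was measured.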

[4] = system: Radical scavenging activity; experiment: Antioxidant activity assessed as DPPH radical scavenging activity
Summary of the method: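 DPPH absorbance at 515 nm read at 30 min against a blank. Compounds tested at 37.5, 75, 125 and 250 µM in triplicate, with Trolox as standard. IC50 is the concentration giving 50% inhibition of absorbance, taken from the plotted curves.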

[5] = Antioxidant activity against bovine serum albumin oxidation at 37.5 uM after 60 mins; summary of the method: as §2
[6] = Antioxidant activity against lipid peroxidation assessed as TBARS production using rape seed oil at 250 uM after 60 mins; summary of the method: as §1

Structure (SMILES): C[C@H]1Cc2c(O)c3c(c(O)c2O1)[C@@]1(C)CC[C@H]2C[C@@]2(C)C1=C(O)C3=O [TEUVINCENONE C]
Activity [1]: Dose-dependent effect
inhibition [2]: 50%
Activity [3]: Dose-dependent effect
IC50 [4]: 97 µM

IC50 [4]: 24 µM
Structure (SMILES): Cc1c(C)c2c(c(C)c1O)CCC(C)(C(=O)O)O2 (stereo not given) [TROLOX]

Structure (SMILES): C[C@H]1Cc2c(O)c3c(c(O)c2O1)[C@@]1(C)CC[C@H]2C[C@@]2(C)[C@@H]1CC3=O [TEUVINCENONE D]
Activity [1]: Dose-dependent effect
inhibition [2]: 50%
Activity [3]: Dose-dependent effect
IC50 [4]: 111 µM

Structure (SMILES): Cc1cc2c(O)c3c(c(O)c2o1)[C@@]1(C)CCCC(C)(C)C1=C(O)C3=O
Activity [1]: Dose-dependent effect
inhibition [2]: inactive
Activity [3]: Dose-dependent effect
IC50 [4]: 76 µM

Structure (SMILES): C[C@H]1Cc2c(O)c3c(c(O)c2O1)[C@@]1(C)CCCC(C)(C)C1=C(O)C3=O [TEUVINCENONE B]
Activity [1]: Dose-dependent effect
inhibition [2]: 50%
Activity [3]: Dose-dependent effect
IC50 [4]: 55 µM

Structure (SMILES): Cc1cc2c(O)c3c(c(O)c2o1)[C@@]1(C)CCC(=O)C(C)(C)C1=C(O)C3=O
Activity [1]: Dose-dependent effect
inhibition [2]: 50%
Activity [3]: Dose-dependent effect
IC50 [4]: 64 µM

Structure (SMILES): C[C@H]1Cc2c(O)c3c(c(O)c2O1)[C@@]1(C)CCC(=O)C(C)(C)C1=C(O)C3=O [TEUVINCENONE A]
Activity [1]: Dose-dependent effect
inhibition [2]: 50%
Activity [3]: Dose-dependent effect
IC50 [4]: 63 µM

Structure (SMILES): C[C@]12CC[C@H]3C[C@@]3(C)C1=C(O)C(=O)c1c2c(O)c2oc(CO)cc2c1O
Activity [1]: Dose-dependent effect
inhibition [2]: inactive
Activity [3]: Dose-dependent effect
IC50 [4]: 101 µM

Structure (SMILES): Cc1cc2c(O)c3c(c(O)c2o1)[C@@]1(C)CC[C@H]2C[C@@]2(C)C1=C(O)C3=O
inhibition [5]: 31%
Activity [1]: Dose-dependent effect
inhibition [2]: inactive
Activity [3]: Dose-dependent effect
IC50 [4]: 55 µM
inhibition [6]: 76.9%

Structure (SMILES): Cc1cc2c(O)c3c(c(O)c2o1)[C@@]1(C)CC[C@H]2C[C@@]2(C)[C@@H]1CC3=O
Activity [1]: Dose-dependent effect
inhibition [2]: 50%
Activity [3]: Dose-dependent effect
IC50 [4]: 130 µM

Structure (SMILES): CC1(C)CCC[C@@]2(C)C1=C(O)C(=O)c1c(O)c3c(c(O)c12)O[C@@H](CO)C3 [VILLOSIN C]
Activity [1]: Dose-dependent effect
inhibition [2]: 50%
Activity [3]: Dose-dependent effect
IC50 [4]: 86 µM

Structure (SMILES): C[C@@H]1Oc2c(O)c3c(c(O)c2[C@H]1O)C(=O)C(O)=C1[C@]3(C)CC[C@H]2C[C@@]12C
Activity [1]: Dose-dependent effect
inhibition [2]: 50%
Activity [3]: Dose-dependent effect
IC50 [4]: 84 µM

Structure (SMILES): C[C@@H]1Oc2c(O)c3c(c(O)c2[C@H]1O)C(=O)C(O)=C1C(C)(C)CCC[C@@]13C
Activity [1]: Dose-dependent effect
inhibition [2]: 50%
Activity [3]: Dose-dependent effect
IC50 [4]: 71 µM

Structure (SMILES): CC1(C)CCC[C@@]2(C)C1=C(O)C(=O)c1c2c(O)c2oc(CO)cc2c1O
Activity [1]: Dose-dependent effect
inhibition [2]: 50%
Activity [3]: Dose-dependent effect
IC50 [4]: 120 µM

— ChEMBL document CHEMBL1287805, “abeo-abietanes from Teucrium polium roots as protective factors against oxidative stress” (Bioorg Med Chem, 2010)
